# Calls of active or inactive are those of the source.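 How the source made its calls, unless noted: active means fluorescence slope higher than the sample average by over 3 SD (cut at about -0.22 in these data, passing the limit was not always enough); inactive means the rest.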
# Tests used:
# [1] = inhibitors of TNFa-induced NFkB p65 translocation, primary screen, imaging, HUVEC, MLSMR starter and 10KST1 sets (AID 438;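 active means inhibition above 20% together with a positive visual image hit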;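 further: compound added about 3h40 before a 20 min TNFalpha stimulation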;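 on inhibition: signal is the nuclear over cytoplasmic p65 intensity ratio per well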); conditions: HUVEC TNFa-induced p65 nuclear translocation; cell count: measured here: nuclei count (cytotoxicity indicator), at 2.08 µM; inhibition: at 2 µM, stronger effect = higher value, 0% TNFa-plus-vehicle, 100% no-TNFa wells
# [2] = reduction of polyQ htt aggregates in cells – imaging, exon1htt(103Q)mCFP cells, high-content imaging, primary screen (AID 483;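 active means visual image review flags a hit and inhibition of aggregation exceeds 20%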;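 further: compound exposure lasted 3 days before fixation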;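 on nuclei count: percent of the per-plate median nuclei count of sample wells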); conditions: exon1htt(103Q)mCFP cell line, aggregate imaging, at 2 µM; inhibition of aggregation: stronger effect = higher value; nuclei count: measured here: cell count, toxicity
# [3] = endothelial E-selectin expression blockers – imaging, HUVEC, immunofluorescence, MLSMR starter and 10KST1 sets, primary screen (AID 487;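 active means visually confirmed hit in the image check and inhibition above 20%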;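 on inhibition: signal is fraction of cell area covered by stained E-selectin grains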;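 on nuclei count: 100% = median nuclei count of all wells on the same plate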); conditions: HUVEC TNFalpha-induced E-selectin immunofluorescence imaging, at 2 µM; inhibition: stronger effect = higher value; nuclei count: measured here: cell number, toxicity
# [4] = biological target: Voltage-gated potassium channel subunit beta-2 (Rattus norvegicus) (UniProt P62483); test: inhibitors of rat Kvbeta2 reductase activity – biochemical, NADPH fluorescence, primary screen (AID 622); conditions: recombinant KvBeta, 4-cyanobenzaldehyde reduction, at 10 µM, stronger effect = higher value;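 further: slope of raw intensity against log time taken from 70 to 1610 s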
# [5] = biological target: Voltage-gated potassium channel subunit beta-2 (Rattus norvegicus) (UniProt P62483); test: enhancers of rat Kvbeta2 NADPH turnover – biochemical, NADPH fluorescence, primary screen (AID 623;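 active means NADPH fluorescence slope more negative than the mean of all samples by about 3 SD, 99.7% confidence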;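 further: fluorescence intensity change per second fitted from 20 to 320 s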); conditions: Recombinant KvBeta, NADPH fluorescence decrease slope, 10 min; at 10 µM; stronger effect = lower value
# [6] = biological target: Muscarinic acetylcholine receptor M4 (Homo sapiens) (UniProt P08173); test: M4-linked GIRK flux change, two-sided – cell-based, HEK293 M4/GIRK, thallium flux, BTC-AM, M4 allosteric agonist project, primary screen (AID 625;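 active means fluorescence slope after compound addition differing from the mean of all tested samples at 99.7% confidence, mostly higher but some lower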;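 further: thallium influx through GIRK channels coupled to M4 in HEK293 cells with BTC-AM dye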); conditions: at 10 µM, actives lie on both sides
# How it was run: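 System: HEK293 cells with M4 receptor and GIRK channels | Incubation: Cells overnight at 37 °C, BTC-AM loading 1 h, reads 2 min total | Technique: Kinetic BTC-AM fluorescence sampled at 1 Hz, 10 s pre-addition baseline | Measure: Post-addition slope, 15–24 s, of baseline-normalized fluorescence | Control set: Carbachol positive, DMSO negative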
# [7] = blockers of RIG-like receptor reporter activation – cell-based, Sendai virus stimulus, luciferase, 10K MLSCN set, TLR/RLR signaling modifier project, primary screen (AID 602276;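 active means inhibition at or above 50% at 10 µM; inactive means inhibition below 50%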;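 further: firefly luciferase from ISG56 promoter only with Renilla not read in this screen; 0% = Sendai virus plus DMSO and 100% = medium plus DMSO without virus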); conditions: HEK293 RL24 IRF3 luciferase reporter, at 10 µM, stronger effect = higher value
# [8] = TLR3 IRF3 reporter activation blockers – cell-based, poly I:C stimulus, luciferase, 10K MLSCN set, primary screen (AID 602277;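 active means inhibition of the reporter signal at or above 50%; inactive means inhibition below 50%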); conditions: HEK293-TLR3 RL24 IRF3 luciferase reporter, at 10 µM, stronger effect = higher value
# Chain of Voltage-gated potassium channel subunit beta-2 (Rattus norvegicus) (P62483 whole entry, looked up): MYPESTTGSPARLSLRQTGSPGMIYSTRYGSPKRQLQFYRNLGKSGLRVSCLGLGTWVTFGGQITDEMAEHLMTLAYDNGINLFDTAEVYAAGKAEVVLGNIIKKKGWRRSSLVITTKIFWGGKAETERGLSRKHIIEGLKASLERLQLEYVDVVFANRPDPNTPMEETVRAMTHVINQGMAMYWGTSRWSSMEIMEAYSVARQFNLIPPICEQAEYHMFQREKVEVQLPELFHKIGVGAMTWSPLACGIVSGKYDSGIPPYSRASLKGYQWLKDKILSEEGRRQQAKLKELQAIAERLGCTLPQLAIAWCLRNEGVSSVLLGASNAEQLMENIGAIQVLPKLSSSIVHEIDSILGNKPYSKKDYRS
# Chain of Muscarinic acetylcholine receptor M4 (Homo sapiens) (P08173 whole entry, looked up): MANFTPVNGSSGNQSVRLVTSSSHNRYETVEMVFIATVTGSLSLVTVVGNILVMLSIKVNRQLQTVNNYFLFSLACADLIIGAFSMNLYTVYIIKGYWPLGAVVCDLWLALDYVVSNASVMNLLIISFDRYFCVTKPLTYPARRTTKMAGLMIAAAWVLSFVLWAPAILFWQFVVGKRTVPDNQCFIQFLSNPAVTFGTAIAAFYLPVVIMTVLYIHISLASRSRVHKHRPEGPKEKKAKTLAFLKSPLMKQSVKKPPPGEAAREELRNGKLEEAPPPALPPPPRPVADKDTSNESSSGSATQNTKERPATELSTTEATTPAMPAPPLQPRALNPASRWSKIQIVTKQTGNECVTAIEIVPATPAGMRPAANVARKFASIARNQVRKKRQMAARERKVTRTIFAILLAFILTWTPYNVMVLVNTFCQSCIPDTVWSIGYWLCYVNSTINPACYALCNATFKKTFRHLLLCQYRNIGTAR
SMILES,cell count [1],inhibition [1],inhibition of aggregation [2],nuclei count [2] [%],inhibition [3],nuclei count [3] [%],fluorescence slope [4],NADPH fluorescence slope [5],fluorescence slope [6],inhibition [7],inhibition [8]
O=C(Nc1cccnc1N1CCOCC1)c1ccco1,579,-0.3% (inactive),4.6% (inactive),104,-56.6% (inactive),109,-0.221 (inactive),-1.1e-05 (inactive),0.00549 (inactive),10.9% (inactive),10.7% (inactive)
Cc1cccc2cc(CN(Cc3nnnn3Cc3ccco3)C3CCCC3)c3nnnn3c12,719,-2.8% (inactive),4.4% (inactive),113,-14% (inactive),116,-0.451 (inactive),3.4e-05 (inactive),0.00551 (inactive),9.99% (inactive),13% (inactive)
CCn1cc(C(=O)OCC(=O)OC2CC(C)CCC2C(C)C)c(=O)c2ccc(C)nc21 (centres undefined),519,-21.2% (inactive),2.5% (inactive),92.5,26.8% (inactive),104,-0.416 (inactive),-0.000351 (inactive),0.00567 (inactive),18.5% (inactive),5.31% (inactive)
CCOC(=O)c1cnc(-n2nc(C)cc2C)nc1Nc1ccc(N(C)C)cc1,603,-15.5% (inactive),30.6% (inactive),84,-51.8% (inactive),88.2,-0.574 (inactive),-4.7e-05 (inactive),0.00563 (inactive),4.06% (inactive),4.11% (inactive)
CCC(C)OC(=O)C1=C(C)NC2=C(C(=O)C(C(=O)OC)C(C)C2)C1c1ccc(N(C)C)cc1 (centres undefined),280,-2.4% (inactive),12.6% (inactive),104,-8.6% (inactive),115,-0.579 (inactive),2.1e-05 (inactive),0.00551 (inactive),14.7% (inactive),25.6% (inactive)
Cc1sc2ncnc(OCC(=O)N3CCN(S(=O)(=O)c4ccccc4)CC3)c2c1C,247,-7.7% (inactive),11.8% (inactive),90.7,16.8% (inactive),91.8,-0.498 (inactive),3.8e-05 (inactive),0.00565 (inactive),16.8% (inactive),15.1% (inactive)
CC(=O)Nc1ccc(S(=O)(=O)N(CC(=O)O)Cc2ccccc2)cc1,487,6% (inactive),4.7% (inactive),107,-167% (inactive),130,-0.575 (inactive),-4.6e-05 (inactive),0.00557 (inactive),8.06% (inactive),14.2% (inactive)
O=C(COC(=O)C1=COCCO1)Nc1ccccc1Oc1ccccc1,672,9.6% (inactive),31% (inactive),90.2,-33.5% (inactive),103,-0.541 (inactive),-2.5e-05 (inactive),0.00561 (inactive),1.11% (inactive),8.4% (inactive)
COc1ccc(C(=O)OC(COc2ccccc2)Cn2ccnc2)cc1 (centres undefined),348,-7.4% (inactive),-15.3% (inactive),98,13.4% (inactive),118,-0.291 (inactive),6.7e-06 (inactive),0.00691 (inactive),-15.3% (inactive),-24.8% (inactive)
CC(C)(C)C(=O)Cn1c(=N)n(Cc2ccccc2)c2ccccc21,394,6.1% (inactive),8.9% (inactive),99.1,20.9% (inactive),96,-0.409 (inactive),4.3e-05 (inactive),0.00407 (inactive),20% (inactive),17.2% (inactive)
O=C(CN1C(=O)CC(c2ccco2)Sc2ccccc21)Nc1ccc2c(c1)OCCO2 (centres undefined),809,-2.8% (inactive),-218% (inactive),99.6,-69.7% (inactive),105,-0.459 (inactive),-1.9e-05 (inactive),0.0054 (inactive),14.9% (inactive),9.54% (inactive)
COc1ccc(-c2cc(C(=O)NCc3ccc(Cl)cc3)no2)cc1OC,358,-2.5% (inactive),-5.6% (inactive),106,41% (inactive),106,-0.19 (inactive),-1.3e-05 (inactive),0.00727 (inactive),14.3% (inactive),-8.76% (inactive)
CC(=O)Oc1ccc(CCC(C)OC(C)=O)cc1 (centres undefined),634,-2.9% (inactive),-2.2% (inactive),100,-0.1% (inactive),84,-0.518 (inactive),-5.9e-05 (inactive),0.00491 (inactive),14.9% (inactive),12.9% (inactive)
CN(C)CCCNC(=O)CCC1CCCCC1,333,-12.5% (inactive),-4% (inactive),103,-132% (inactive),110,-0.277 (inactive),-3.7e-05 (inactive),0.00526 (inactive),12% (inactive),21.1% (inactive)

# From PubChem BioAssay
